The record followed here is ChEMBL document CHEMBL5131562, “1,3-Dioxane-Linked Novel Bacterial Topoisomerase Inhibitors: Expanding Structural Diversity and the Antibacterial Spectrum” (ACS Med Chem Lett, 2022).

By MIC is commonly meant the lowest concentration found to suppress growth. Low values mean greater potency, high ones weaker potency. The term pIC50 denotes the negative decadic logarithm of the IC50, by convention in mol/L. The term half-life denotes the time in which the quantity being followed falls by half.

SMILES strings stand for the structures. pIC50: −log10 of the molar value. ≈ marks a conversion by molar mass, not a printed value. A value given as a limit tells only on which side of the number the result lay.

The subject of series [1] is Neisseria gonorrhoeae. Nature of the series: Antimicrobial activity against Neisseria gonorrhoeae K strain harbouring type 2 topoisomerase GyrA S91F, D95N and ParC S87R, S88P mutant incubated for 20 to 24 hrs by CLSI protocol based broth microdilution method. Format: functional. To be noted: time 20-24 hrs. (In general: Dilution methods test growth across graded concentrations, often in twofold steps.)

Series [2] deals with Neisseria gonorrhoeae. Description: Antimicrobial activity against wild type Neisseria gonorrhoeae Y strain harbouring type 2 topoisomerase GyrA S91F, D95G and ParC S87R mutant incubated for 20 to 24 hrs by CLSI protocol based broth microdilution method. Format: functional. To be noted: time 20-24 hrs.
Series [3] has as its system Neisseria gonorrhoeae. Nature of the series: Antimicrobial activity against wild type Neisseria gonorrhoeae V strain harbouring type 2 topoisomerase GyrA S91F, D95G and ParC S87R mutant incubated for 20 to 24 hrs by CLSI protocol based broth microdilution method. It is filed as functional. To be noted: time 20-24 hrs.
In the next series the target is Topoisomerase IV (Staphylococcus aureus, UniProt P0C1S7+P0C1U9). Description: Inhibition of Staphylococcus aureus DNA topoisomerase 4 decatenation activity using kDNA as substrate incubated for 10 to 20 min by ethidium bromide/bromophenol blue staining based agarose gel electrophoresis analysis. It is filed as protein-complex assay.
The test system of series [4] is Neisseria gonorrhoeae. Nature of the series: Antimicrobial activity against wild type Neisseria gonorrhoeae P strain incubated for 20 to 24 hrs by CLSI protocol based broth microdilution method. Format: functional. To be noted: time 20-24 hrs.
Series [5] deals with Neisseria gonorrhoeae. Nature of the series: Antimicrobial activity against Neisseria gonorrhoeae G strain harbouring type 2 topoisomerase GyrA S91F and ParE G410V mutant incubated for 20 hrs by agar dilution method. Format: functional. In general terms: In agar dilution the substance is mixed into plates at graded concentrations.
The test system of series [6] is Staphylococcus aureus. Nature of the series: Antibacterial activity against Staphylococcus aureus 3527 by CLSI method. Format: functional.
Series [7] has as its system Neisseria gonorrhoeae. Description: Antimicrobial activity against Neisseria gonorrhoeae M strain harbouring type 2 topoisomerase GyrA S91F,D95G mutant incubated for 20 hrs by agar dilution method. It is filed as functional.
Series [8] in a line: Cytotoxicity activity against human K/VP.5 cells assessed as inhibition of cellular growth. Format: toxicity, cell-based. Put shortly: (§1)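 Human K562 leukemia cells were tested alongside K/VP.5, an etoposide-resistant clonal subline derived from them that has reduced levels of human topoisomerase IIα. Cell growth inhibition was expressed as an IC50.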
Series [9] is described as follows: Inhibition of Neisseria gonorrhoeae DNA gyrase supercoiling activity incubated for 25 min by ethidium bromide/bromophenol blue staining based agarose gel electrophoresis analysis. Put shortly:
(§2)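 The N. gonorrhoeae enzymes were assayed separately: supercoiling by DNA gyrase, and decatenation of kDNA by topoisomerase IV. Concentration–response data were collected over at least three independent experiments and summarized with standard deviation, and IC50 values were derived.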

Series [10] is described as follows: Inhibition of Neisseria gonorrhoeae DNA topoisomerase 4 decatenation activity using kDNA as substrate incubated for 10 to 20 min by ethidium bromide/bromophenol blue staining based agarose gel electrophoresis analysis. Put shortly:
as §2

Series [11] relates to Staphylococcus aureus. Nature of the series: Antibacterial activity against cystic fibrosis isolate Staphylococcus aureus by CLSI method. It is filed as functional.
Series [12] deals with Neisseria gonorrhoeae. Description: Antimicrobial activity against wild type Neisseria gonorrhoeae F strain incubated for 20 to 24 hrs by CLSI protocol based broth microdilution method. Format: functional. The settings on record: time 20-24 hrs.
Series [13] has as its system Staphylococcus aureus. Description: Antibacterial activity against Staphylococcus aureus harbouring GyrA D83N mutant by CLSI method. It is filed as functional.
Series [14] in a line: Metabolic stability in mouse liver microsomes assessed as half life. Format: ADME, Microsome. Background: Liver microsomes are a subcellular fraction often used to study metabolism.
Series [15] relates to Neisseria gonorrhoeae. Nature of the series: Antimicrobial activity against wild type Neisseria gonorrhoeae ATCC 49226 incubated for 20 hrs by agar dilution method. Format: functional.
In series [16] the test system is Neisseria gonorrhoeae. Description: Antimicrobial activity against wild type Neisseria gonorrhoeae ATCC 49226 incubated for 20 to 24 hrs by CLSI protocol based broth microdilution method. Format: functional. The settings on record: time 20-24 hrs.
Series [17] deals with Voltage-gated inwardly rectifying potassium channel KCNH2 (Homo sapiens, UniProt Q12809). Nature of the series: Inhibition of hERG cardiac ion channel. It is filed as toxicity. Put shortly: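 hERG channel inhibition was run by a contract lab. […] Determinations were made in duplicate or triplicate (n = 2 or 3).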
Series [18] in a line: Cytotoxicity activity against human K562 cells assessed as inhibition of cellular growth. Format: toxicity, cell-based. The essentials: as §1
Another series addresses DNA gyrase (Staphylococcus aureus, UniProt P0A0K8+P20831). Description: Inhibition of Staphylococcus aureus DNA gyrase supercoiling activity incubated for 25 min by ethidium bromide/bromophenol blue staining based agarose gel electrophoresis analysis. It is filed as protein-complex assay.
Series [19] has as its system Neisseria gonorrhoeae. Description: Antimicrobial activity against Neisseria gonorrhoeae G strain harbouring type 2 topoisomerase GyrA S91F and ParE G410V mutant incubated for 20 to 24 hrs by CLSI protocol based broth microdilution method. Format: functional. The settings on record: time 20-24 hrs.
Series [20] concerns Staphylococcus aureus. Nature of the series: Selectivity ratio of IC50 for inhibition of Staphylococcus aureus DNA topoisomerase 4 decatenation activity to IC50 for inhibition of Staphylococcus aureus DNA gyrase supercoiling activity.
In series [21] the test system is Staphylococcus aureus. Description: Antibacterial activity against methicillin-resistant Staphylococcus aureus USA300 by CLSI method. Format: functional.
The test system of series [22] is Neisseria gonorrhoeae. Description: Antimicrobial activity against Neisseria gonorrhoeae L strain harbouring type 2 topoisomerase GyrA S91F,D95N and ParC D86N,S88P mutant incubated for 20 hrs by agar dilution method. Format: functional.
For series [23], the system named is Neisseria gonorrhoeae. Description: Antimicrobial activity against wild type Neisseria gonorrhoeae O strain incubated for 20 to 24 hrs by CLSI protocol based broth microdilution method. Format: functional. To be noted: time 20-24 hrs.
Series [24] has as its system Staphylococcus aureus. Nature of the series: Antibacterial activity against Staphylococcus aureus ATCC 29213 by CLSI method. It is filed as functional.

Turning to `COc1ccc2ncc(F)c(C[C@H](O)[C@H]3OC[C@H](NC(=O)c4ccc5c(n4)NC(=O)CS5)CO3)c2n1`, the minimal inhibitory concentration (MIC) is no more than 0.015 µg/mL with Neisseria gonorrhoeae [1]; no more than 0.015 µg/mL against Neisseria gonorrhoeae [2]; no more than 0.015 µg/mL against Neisseria gonorrhoeae [3]; no more than 0.015 µg/mL in the series with Neisseria gonorrhoeae [4]; 0.25 µg/mL (≈ 0.485 µM) in the series with Neisseria gonorrhoeae [5]; no more than 0.06 µg/mL against Staphylococcus aureus [6]. The minimum inhibitory concentration (MIC) against Neisseria gonorrhoeae [7] was 0.12 µg/mL (≈ 0.233 µM); against Staphylococcus aureus [11] it was no more than 0.06 µg/mL; with Neisseria gonorrhoeae [12], no more than 0.015 µg/mL; with Staphylococcus aureus [13] it was 0.25 µg/mL (≈ 0.485 µM); in the series with Neisseria gonorrhoeae [15], 0.12 µg/mL (≈ 0.233 µM); in the series on Neisseria gonorrhoeae [16] it was no more than 0.015 µg/mL. In addition, the minimum inhibitory concentration (MIC) was 0.12 µg/mL (≈ 0.233 µM) against Neisseria gonorrhoeae [19]; no more than 0.06 µg/mL against Staphylococcus aureus [21]; 0.5 µg/mL (≈ 0.97 µM) in the series with Neisseria gonorrhoeae [22]; no more than 0.015 µg/mL in the series on Neisseria gonorrhoeae [23]; 0.06 µg/mL (≈ 0.116 µM) with Staphylococcus aureus [24]. Moreover, the pIC50 on Topoisomerase IV is 6.38; in series [8], less than 4.00; in series [9] it was 6.19; in [10] it was 4.57; in [17], less than 4.00; in series [18], 5.12. For the same compound, the pIC50 at DNA gyrase is 6.82. In addition, in series [14], the half-life turned out to be 5.42 min. Further, the Ratio IC50 in the series with Staphylococcus aureus [20] amounted to 2.8.
For `COc1ccc2ncc(F)c(C[C@H](O)[C@H]3OC[C@H](NCc4cc5c(nn4)OCCS5)CO3)c2n1`, the minimal inhibitory concentration (MIC) is 16 µg/mL (≈ 32.7 µM) against Neisseria gonorrhoeae [1]; 0.5 µg/mL (≈ 1.02 µM) with Neisseria gonorrhoeae [2]; no more than 0.03 µg/mL against Neisseria gonorrhoeae [3]; 16 µg/mL (≈ 32.7 µM) with Neisseria gonorrhoeae [4]; 1 µg/mL (≈ 2.04 µM) with Neisseria gonorrhoeae [12]; 8 µg/mL (≈ 16.3 µM) against Neisseria gonorrhoeae [16]. The MIC is 32 µg/mL (≈ 65.4 µM) in the series on Neisseria gonorrhoeae [19] and 16 µg/mL (≈ 32.7 µM) in the series on Neisseria gonorrhoeae [23]. Further, the negative logarithm of the IC50 (pIC50) was 4.48 in series [9] and 4.08 in series [10].
On to `O=C(O)c1cn(C2CC2)c2cc(N3CCNCC3)c(F)cc2c1=O` [CIPROFLOXACIN], for which the MIC is 2 µg/mL (≈ 6.04 µM) in the series with Neisseria gonorrhoeae [7] and greater than 8 µg/mL against Neisseria gonorrhoeae [22].
As for `COc1ccc2ncc(F)c(C[C@H](O)[C@H]3OC[C@H](NCc4ccc5c(n4)NC(=O)CS5)CO3)c2n1`, the minimum inhibitory concentration (MIC) was no more than 0.03 µg/mL against Neisseria gonorrhoeae [1]; no more than 0.03 µg/mL in the series with Neisseria gonorrhoeae [2]; no more than 0.03 µg/mL against Neisseria gonorrhoeae [3]; no more than 0.03 µg/mL in the series with Neisseria gonorrhoeae [4]; 1 µg/mL (≈ 1.99 µM) in the series on Neisseria gonorrhoeae [5]; 0.5 µg/mL (≈ 0.997 µM) against Neisseria gonorrhoeae [7]. In addition, the MIC against Neisseria gonorrhoeae [12] is no more than 0.03 µg/mL; against Neisseria gonorrhoeae [15], 0.25 µg/mL (≈ 0.498 µM); against Neisseria gonorrhoeae [16], no more than 0.03 µg/mL; with Neisseria gonorrhoeae [19] it was no more than 0.03 µg/mL; against Neisseria gonorrhoeae [22] it was 1 µg/mL (≈ 1.99 µM); against Neisseria gonorrhoeae [23], no more than 0.03 µg/mL. Besides, the negative-log IC50 (pIC50) was 6.41 in series [9] and 5.44 in series [10].
